According to ChEMBL document CHEMBL1250501, “Anti-tubercular agents. Part 5: synthesis and biological evaluation of benzothiadiazine 1,1-dioxide based congeners” (Eur J Med Chem, 2010):
≈ marks a conversion by molar mass, not a printed value. Calls of active or inactive are those of the source. The rule behind the calls is not given here.

What was measured:
Klebsiella pneumoniae [1] = assay: Antibacterial activity against Klebsiella pneumoniae at 100 ug/ml after 18 hrs by cup plate method; format: functional; conditions: read-out: DIZ
Summary of the method: (§1)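 Agar well diffusion on Mueller-Hinton agar. Inoculum was adjusted to a 0.5 McFarland standard (about […] × 10⁸ CFU/mL) and swabbed over the plate three times, rotating about 60° each time, then the rim was swabbed. Compounds in DMSO went into duplicate 6 mm wells. Plates were incubated at 37 °C for 18 h and inhibition zone diameter read to the nearest mm. DMSO negative control; streptomycin and ciprofloxacin positive controls.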

Aspergillus sp. [2] = assay: Antifungal activity against Aspergillus sp. at 75 ug/ml after 48 hrs by cup plate method; format: functional
Summary of the method: (§2)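 Agar well (cup plate) diffusion on potato dextrose agar 39 g/L, with compounds dissolved in DMSO. Plates were incubated at 28 ± 2 °C for 48 h and inhibition zones measured to the nearest mm. Three replicates per treatment. Amphotericin B positive control; solvent control included.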

Staphylococcus aureus [3] = assay: Antibacterial activity against Staphylococcus aureus at 50 ug/ml after 18 hrs by cup plate method; format: functional; conditions: read-out: DIZ; summary of the method: as §1
Bacillus subtilis [4] = assay: Antibacterial activity against Bacillus subtilis at 50 ug/ml after 18 hrs by cup plate method; format: functional; summary of the method: as §1
[5] = system: Staphylococcus epidermidis; assay: Antibacterial activity against Staphylococcus epidermidis at 10 ug/ml after 18 hrs by cup plate method; format: functional; conditions: read-out: DIZ; summary of the method: as §1
[6] = system: Staphylococcus epidermidis; assay: Antibacterial activity against Staphylococcus epidermidis at 50 ug/ml after 18 hrs by cup plate method; format: functional; conditions: read-out: DIZ; summary of the method: as §1
Candida albicans [7] = assay: Antifungal activity against Candida albicans MTCC 227 at 75 ug/ml after 48 hrs by cup plate method; format: functional; conditions: MTCC 227, 48 h, read-out: IZ
Summary of the method: (§3)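 Agar well (cup plate) diffusion on potato dextrose agar 39 g/L. Compounds dissolved in DMSO and loaded into 6 mm wells. Incubated at 28 ± 2 °C for 48 h. Inhibition zone diameter measured to the nearest millimetre, three replicates per treatment. DMSO solvent as negative control, amphotericin B as positive control.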

Candida albicans [8] = assay: Antifungal activity against Candida albicans MTCC 227 at 50 ug/ml after 48 hrs by cup plate method; format: functional; summary of the method: as §3
Pseudomonas aeruginosa [9] = assay: Antibacterial activity against Pseudomonas aeruginosa at 10 ug/ml after 18 hrs by cup plate method; format: functional; summary of the method: as §1
Candida albicans [10] = assay: Antifungal activity against Candida albicans MTCC 227 at 100 ug/ml after 48 hrs by cup plate method; format: functional; conditions: MTCC 227, 48 h, read-out: IZ; summary of the method: as §2
Klebsiella pneumoniae [11] = assay: Antibacterial activity against Klebsiella pneumoniae at 75 ug/ml after 18 hrs by cup plate method; format: functional; conditions: read-out: DIZ; summary of the method: as §1
Aspergillus niger [12] = assay: Antifungal activity against Aspergillus niger at 25 ug/ml after 48 hrs by cup plate method; format: functional, organism-based; summary of the method: as §2
Aspergillus niger [13] = assay: Antifungal activity against Aspergillus niger at 50 ug/ml after 48 hrs by cup plate method; format: functional, organism-based; summary of the method: as §2
Aspergillus niger [14] = assay: Antifungal activity against Aspergillus niger at 75 ug/ml after 48 hrs by cup plate method; format: functional; summary of the method: as §2
Pseudomonas aeruginosa [15] = assay: Antibacterial activity against Pseudomonas aeruginosa at 75 ug/ml after 18 hrs by cup plate method; format: functional; conditions: read-out: DIZ; summary of the method: as §1
[16] = system: Staphylococcus epidermidis; assay: Antibacterial activity against Staphylococcus epidermidis at 25 ug/ml after 18 hrs by cup plate method; format: functional; conditions: read-out: DIZ; summary of the method: as §1
Aspergillus sp. [17] = assay: Antifungal activity against Aspergillus sp. at 25 ug/ml after 48 hrs by cup plate method; format: functional; summary of the method: as §2
Aspergillus sp. [18] = assay: Antifungal activity against Aspergillus sp. at 50 ug/ml after 48 hrs by cup plate method; format: functional; summary of the method: as §2
Pseudomonas aeruginosa [19] = assay: Antibacterial activity against Pseudomonas aeruginosa at 100 ug/ml after 18 hrs by cup plate method; format: functional; conditions: read-out: DIZ; summary of the method: as §1
Staphylococcus aureus [20] = assay: Antibacterial activity against Staphylococcus aureus at 100 ug/ml after 18 hrs by cup plate method; format: functional; conditions: read-out: DIZ; summary of the method: as §1
Klebsiella pneumoniae [21] = assay: Antibacterial activity against Klebsiella pneumoniae at 25 ug/ml after 18 hrs by cup plate method; format: functional; conditions: read-out: DIZ; summary of the method: as §1
Pseudomonas aeruginosa [22] = assay: Antibacterial activity against Pseudomonas aeruginosa at 25 ug/ml after 18 hrs by cup plate method; format: functional; conditions: read-out: DIZ; summary of the method: as §1
Klebsiella pneumoniae [23] = assay: Antibacterial activity against Klebsiella pneumoniae at 50 ug/ml after 18 hrs by cup plate method; format: functional; summary of the method: as §1
Bacillus subtilis [24] = assay: Antibacterial activity against Bacillus subtilis at 100 ug/ml after 18 hrs by cup plate method; format: functional; conditions: read-out: DIZ; summary of the method: as §1
Bacillus subtilis [25] = assay: Antibacterial activity against Bacillus subtilis at 10 ug/ml after 18 hrs by cup plate method; format: functional; conditions: read-out: DIZ; summary of the method: as §1
Candida albicans [26] = assay: Antifungal activity against Candida albicans MTCC 227 at 25 ug/ml after 48 hrs by cup plate method; format: functional; summary of the method: as §3
Escherichia coli [27] = assay: Antibacterial activity against Escherichia coli at 50 ug/ml after 18 hrs by cup plate method; format: functional; summary of the method: as §1
Staphylococcus aureus [28] = assay: Antibacterial activity against Staphylococcus aureus at 75 ug/ml after 18 hrs by cup plate method; format: functional; conditions: read-out: DIZ; summary of the method: as §1
Escherichia coli [29] = assay: Antibacterial activity against Escherichia coli at 75 ug/ml after 18 hrs by cup plate method; format: functional; conditions: read-out: DIZ; summary of the method: as §1
[30] = system: Staphylococcus epidermidis; assay: Antibacterial activity against Staphylococcus epidermidis at 75 ug/ml after 18 hrs by cup plate method; format: functional; conditions: read-out: DIZ; summary of the method: as §1
[31] = system: Mycobacterium tuberculosis; assay: Antimycobacterial activity against Mycobacterium tuberculosis H37Rv after 3 to 4 weeks by broth microdilution assay; format: functional
Summary of the method: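 MIC by broth microdilution on compounds active in a single-concentration primary screen. Plates incubated 3–4 weeks at 37 °C in a CO₂ incubator. Wells read visually for absence of growth turbidity.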

Staphylococcus aureus [32] = assay: Antibacterial activity against Staphylococcus aureus at 10 ug/ml after 18 hrs by cup plate method; format: functional; summary of the method: as §1
Aspergillus niger [33] = assay: Antifungal activity against Aspergillus niger at 100 ug/ml after 48 hrs by cup plate method; format: functional; summary of the method: as §2
Pseudomonas aeruginosa [34] = assay: Antibacterial activity against Pseudomonas aeruginosa at 50 ug/ml after 18 hrs by cup plate method; format: functional; summary of the method: as §1
Klebsiella pneumoniae [35] = assay: Antibacterial activity against Klebsiella pneumoniae at 10 ug/ml after 18 hrs by cup plate method; format: functional; summary of the method: as §1
Aspergillus sp. [36] = assay: Antifungal activity against Aspergillus sp. at 100 ug/ml after 48 hrs by cup plate method; format: functional; summary of the method: as §2
[37] = system: Staphylococcus epidermidis; assay: Antibacterial activity against Staphylococcus epidermidis at 100 ug/ml after 18 hrs by cup plate method; format: functional; conditions: read-out: DIZ; summary of the method: as §1
Staphylococcus aureus [38] = assay: Antibacterial activity against Staphylococcus aureus at 25 ug/ml after 18 hrs by cup plate method; format: functional; conditions: read-out: DIZ; summary of the method: as §1
Escherichia coli [39] = assay: Antibacterial activity against Escherichia coli at 100 ug/ml after 18 hrs by cup plate method; format: functional; conditions: read-out: DIZ; summary of the method: as §1

CN1C(N2CCN(Cc3ccc([N+](=O)[O-])o3)CC2)=NS(=O)(=O)c2ccccc21
zone of inhibition at 100 µg/mL (Klebsiella pneumoniae [1]): 19 mm
inhibition zone (IZ) (Aspergillus sp. [2]): inactive
zone of inhibition at 50 µg/mL (Staphylococcus aureus [3]): 14 mm
diameter of the inhibition zone (DIZ) (Bacillus subtilis [4]): inactive
zone of inhibition at 10 µg/mL [5]: 10 mm
zone of inhibition at 50 µg/mL [6]: 15 mm
zone of inhibition at 75 µg/mL (Candida albicans [7]): 14 mm
zone of inhibition at 50 µg/mL (Candida albicans [8]; MTCC 227, 48 h, read-out: IZ): 11 mm
diameter of the inhibition zone (DIZ) (Pseudomonas aeruginosa [9]): inactive
zone of inhibition at 100 µg/mL (Candida albicans [10]): 18 mm
zone of inhibition at 75 µg/mL (Klebsiella pneumoniae [11]): 17 mm
inhibition zone (IZ) (Aspergillus niger [12]): inactive
inhibition zone (IZ) (Aspergillus niger [13]): inactive
inhibition zone (IZ) (Aspergillus niger [14]): inactive
zone of inhibition at 75 µg/mL (Pseudomonas aeruginosa [15]): 17 mm
zone of inhibition at 25 µg/mL [16]: 13 mm
inhibition zone (IZ) (Aspergillus sp. [17]): inactive
inhibition zone (IZ) (Aspergillus sp. [18]): inactive
zone of inhibition at 100 µg/mL (Pseudomonas aeruginosa [19]): 17 mm
zone of inhibition at 100 µg/mL (Staphylococcus aureus [20]): 17 mm
zone of inhibition at 25 µg/mL (Klebsiella pneumoniae [21]): 12 mm
zone of inhibition at 25 µg/mL (Pseudomonas aeruginosa [22]): 12 mm
zone of inhibition at 50 µg/mL (Klebsiella pneumoniae [23]; read-out: DIZ): 10 mm
zone of inhibition at 100 µg/mL (Bacillus subtilis [24]): 23 mm
zone of inhibition at 10 µg/mL (Bacillus subtilis [25]): 9 mm
inhibition zone (IZ) (Candida albicans [26]): inactive
zone of inhibition at 50 µg/mL (Escherichia coli [27]; read-out: DIZ): 15 mm
zone of inhibition at 75 µg/mL (Staphylococcus aureus [28]): 17 mm
zone of inhibition at 75 µg/mL (Escherichia coli [29]): 29 mm
zone of inhibition at 75 µg/mL [30]: 18 mm
MIC [31]: 8 µg/mL (≈ 19.7 µM)
diameter of the inhibition zone (DIZ) (Staphylococcus aureus [32]): inactive
inhibition zone (IZ) (Aspergillus niger [33]): inactive
zone of inhibition at 50 µg/mL (Pseudomonas aeruginosa [34]; read-out: DIZ): 10 mm
diameter of the inhibition zone (DIZ) (Klebsiella pneumoniae [35]): inactive
inhibition zone (IZ) (Aspergillus sp. [36]): inactive
zone of inhibition at 100 µg/mL [37]: 24 mm
zone of inhibition at 25 µg/mL (Staphylococcus aureus [38]): 10 mm
zone of inhibition at 100 µg/mL (Escherichia coli [39]): 26 mm

CCN1C(N2CCN(Cc3ccc([N+](=O)[O-])s3)CC2)=NS(=O)(=O)c2ccccc21
zone of inhibition at 100 µg/mL (Klebsiella pneumoniae [1]): 14 mm
zone of inhibition at 50 µg/mL (Staphylococcus aureus [3]): 10 mm
diameter of the inhibition zone (DIZ) (Bacillus subtilis [4]): inactive
zone of inhibition at 50 µg/mL [6]: 12 mm
inhibition zone (IZ) (Candida albicans [8]): inactive
zone of inhibition at 100 µg/mL (Candida albicans [10]): 14 mm
zone of inhibition at 100 µg/mL (Pseudomonas aeruginosa [19]): 11 mm
zone of inhibition at 100 µg/mL (Staphylococcus aureus [20]): 11 mm
diameter of the inhibition zone (DIZ) (Klebsiella pneumoniae [23]): inactive
zone of inhibition at 100 µg/mL (Bacillus subtilis [24]): 16 mm
diameter of the inhibition zone (DIZ) (Escherichia coli [27]): inactive
MIC [31]: 4 µg/mL (≈ 9.18 µM)
diameter of the inhibition zone (DIZ) (Pseudomonas aeruginosa [34]): inactive
zone of inhibition at 100 µg/mL [37]: 18 mm
zone of inhibition at 100 µg/mL (Escherichia coli [39]): 15 mm
